Experimental data published in ChEMBL document CHEMBL4138242, “Synthesis and antibacterial evaluation of novel cationic chalcone derivatives possessing broad spectrum antibacterial activity” (Eur J Med Chem, 2018).

tested on: Klebsiella pneumoniae; assay: Antibacterial activity against drug-resistant carbapenemase producing Klebsiella pneumoniae clinical isolate KP-13-54 after 16 to 20 hrs by broth microdilution method; assay type: functional
Method in brief: (§1)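 CLSI broth microdilution in Mueller-Hinton broth. A 4-6 h culture was diluted to about 10⁶ CFU/mL and mixed 1:1 with compound dilutions prepared at 256 to 0.5 µg/mL from aqueous stocks. Plates were incubated at 37 °C for 16-20 h and read visually for MIC. Each concentration was run in duplicate, and the experiment was repeated at least twice. Vancomycin and meropenem were comparators.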

| Compound | MIC [mg/L] |
| --- | --- |
| CCCCCCCC[N+](C)(C)CC(=O)Nc1ccc(C(=O)/C=C/c2ccco2)cc1.[Cl-] | 16 |

tested on: Klebsiella pneumoniae; assay: Antibacterial activity against drug-resistant carbapenemase producing Klebsiella pneumoniae clinical isolate KP-14-2 after 16 to 20 hrs by broth microdilution method; assay type: functional; method in brief: as §1

| Compound | MIC [mg/L] |
| --- | --- |
| CCCCCCCC[N+](C)(C)CC(=O)Nc1ccc(C(=O)/C=C/c2ccco2)cc1.[Cl-] | 2 |

tested on: Klebsiella pneumoniae; assay: Antibacterial activity against drug-resistant carbapenemase producing Klebsiella pneumoniae clinical isolate EC-13-23 after 16 to 20 hrs by broth microdilution method; assay type: functional; method in brief: as §1

| Compound | MIC [mg/L] |
| --- | --- |
| CCCCCCCC[N+](C)(C)CC(=O)Nc1ccc(C(=O)/C=C/c2ccco2)cc1.[Cl-] | 8 |

tested on: Klebsiella pneumoniae; assay: Antibacterial activity against drug-resistant carbapenemase producing Klebsiella pneumoniae clinical isolate KP-14-5 after 16 to 20 hrs by broth microdilution method; assay type: functional; method in brief: as §1

| Compound | MIC [mg/L] |
| --- | --- |
| CCCCCCCC[N+](C)(C)CC(=O)Nc1ccc(C(=O)/C=C/c2ccco2)cc1.[Cl-] | 16 |

tested on: Klebsiella pneumoniae; assay: Antibacterial activity against drug-resistant carbapenemase producing Klebsiella pneumoniae clinical isolate KP-13-55 after 16 to 20 hrs by broth microdilution method; assay type: functional; method in brief: as §1

| Compound | MIC [mg/L] |
| --- | --- |
| CCCCCCCC[N+](C)(C)CC(=O)Nc1ccc(C(=O)/C=C/c2ccco2)cc1.[Cl-] | 32 |

tested on: Klebsiella pneumoniae; assay: Antibacterial activity against drug-resistant carbapenemase producing Klebsiella pneumoniae clinical isolate KP-14-45 after 16 to 20 hrs by broth microdilution method; assay type: functional; method in brief: as §1

| Compound | MIC [mg/L] |
| --- | --- |
| CCCCCCCC[N+](C)(C)CC(=O)Nc1ccc(C(=O)/C=C/c2ccco2)cc1.[Cl-] | 32 |

tested on: Klebsiella pneumoniae; assay: Antibacterial activity against drug-resistant carbapenemase producing Klebsiella pneumoniae clinical isolate KP-14-18 after 16 to 20 hrs by broth microdilution method; assay type: functional; method in brief: as §1

| Compound | MIC [mg/L] |
| --- | --- |
| CCCCCCCC[N+](C)(C)CC(=O)Nc1ccc(C(=O)/C=C/c2ccco2)cc1.[Cl-] | 32 |

tested on: Escherichia coli; assay: Antibacterial activity against drug-resistant NDM1 producing Escherichia coli clinical isolate EC-13-49 after 16 to 20 hrs by broth microdilution method; assay type: functional; method in brief: as §1

| Compound | MIC [mg/L] |
| --- | --- |
| CCCCCCCC[N+](C)(C)CC(=O)Nc1ccc(C(=O)/C=C/c2ccco2)cc1.[Cl-] | 16 |

tested on: Escherichia coli; assay: Antibacterial activity against drug-resistant NDM1 producing Escherichia coli clinical isolate Ecl-14-58 after 16 to 20 hrs by broth microdilution method; assay type: functional; method in brief: as §1

| Compound | MIC [mg/L] |
| --- | --- |
| CCCCCCCC[N+](C)(C)CC(=O)Nc1ccc(C(=O)/C=C/c2ccco2)cc1.[Cl-] | 16 |

tested on: Escherichia coli; assay: Antibacterial activity against drug-resistant NDM1 producing Escherichia coli clinical isolate KP-13-58 after 16 to 20 hrs by broth microdilution method; assay type: functional; method in brief: as §1

| Compound | MIC [mg/L] |
| --- | --- |
| CCCCCCCC[N+](C)(C)CC(=O)Nc1ccc(C(=O)/C=C/c2ccco2)cc1.[Cl-] | 4 |

tested on: Escherichia coli; assay: Antibacterial activity against drug-resistant NDM1 producing Escherichia coli clinical isolate Ecl-13-62 after 16 to 20 hrs by broth microdilution method; assay type: functional; method in brief: as §1

| Compound | MIC [mg/L] |
| --- | --- |
| CCCCCCCC[N+](C)(C)CC(=O)Nc1ccc(C(=O)/C=C/c2ccco2)cc1.[Cl-] | 8 |

tested on: Escherichia coli; assay: Antibacterial activity against drug-resistant NDM1 producing Escherichia coli clinical isolate EC-14-54 after 16 to 20 hrs by broth microdilution method; assay type: functional; method in brief: as §1

| Compound | MIC [mg/L] |
| --- | --- |
| CCCCCCCC[N+](C)(C)CC(=O)Nc1ccc(C(=O)/C=C/c2ccco2)cc1.[Cl-] | 32 |

tested on: Escherichia coli; assay: Antibacterial activity against drug-resistant NDM1 producing Escherichia coli clinical isolate Ecl-14-59 after 16 to 20 hrs by broth microdilution method; assay type: functional; method in brief: as §1

| Compound | MIC [mg/L] |
| --- | --- |
| CCCCCCCC[N+](C)(C)CC(=O)Nc1ccc(C(=O)/C=C/c2ccco2)cc1.[Cl-] | 16 |

tested on: Escherichia coli; assay: Antibacterial activity against drug-resistant NDM1 producing Escherichia coli clinical isolate EA-14-61 after 16 to 20 hrs by broth microdilution method; assay type: functional; method in brief: as §1

| Compound | MIC [mg/L] |
| --- | --- |
| CCCCCCCC[N+](C)(C)CC(=O)Nc1ccc(C(=O)/C=C/c2ccco2)cc1.[Cl-] | 16 |

tested on: Escherichia coli; assay: Antibacterial activity against drug-resistant NDM1 producing Escherichia coli clinical isolate Ecl-14-56 after 16 to 20 hrs by broth microdilution method; assay type: functional; method in brief: as §1

| Compound | MIC [mg/L] |
| --- | --- |
| CCCCCCCC[N+](C)(C)CC(=O)Nc1ccc(C(=O)/C=C/c2ccco2)cc1.[Cl-] | 16 |

tested on: Escherichia coli; assay: Antibacterial activity against drug-resistant NDM1 producing Escherichia coli clinical isolate 1460 after 16 to 20 hrs by broth microdilution method; assay type: functional; method in brief: as §1

| Compound | MIC [mg/L] |
| --- | --- |
| CCCCCCCC[N+](C)(C)CC(=O)Nc1ccc(C(=O)/C=C/c2ccco2)cc1.[Cl-] | 16 |

tested on: Escherichia coli; assay: Antibacterial activity against drug-resistant NDM1 producing Escherichia coli clinical isolate SM-15-84 after 16 to 20 hrs by broth microdilution method; assay type: functional; method in brief: as §1

| Compound | MIC [mg/L] |
| --- | --- |
| CCCCCCCC[N+](C)(C)CC(=O)Nc1ccc(C(=O)/C=C/c2ccco2)cc1.[Cl-] | 32 |

tested on: Escherichia coli; assay: Antibacterial activity against drug-resistant NDM1 producing Escherichia coli clinical isolate CF-15-61 after 16 to 20 hrs by broth microdilution method; assay type: functional; method in brief: as §1

| Compound | MIC [mg/L] |
| --- | --- |
| CCCCCCCC[N+](C)(C)CC(=O)Nc1ccc(C(=O)/C=C/c2ccco2)cc1.[Cl-] | 16 |

tested on: Escherichia coli; assay: Antibacterial activity against drug-resistant NDM1 producing Escherichia coli clinical isolate CF-13-61 after 16 to 20 hrs by broth microdilution method; assay type: functional; method in brief: as §1

| Compound | MIC [mg/L] |
| --- | --- |
| CCCCCCCC[N+](C)(C)CC(=O)Nc1ccc(C(=O)/C=C/c2ccco2)cc1.[Cl-] | 64 |
